Experimental data collected from several papers.
Medium: plasma

SMILES	host	route	dose	setting	AUC(0-inf)
COc1ccc(-n2nc(C(N)=O)c3c2C(=O)N(c2ccc(N4CCCCC4=O)cc2)CC3)cc1	human	oral	10 mg	single dose, healthy volunteers	2530 ng·h/mL
CCOc1ccc(Cc2cc([C@@H]3S[C@H](CO)[C@@H](O)[C@H](O)[C@H]3O)c(OC)cc2C)cc1	male human	oral	5 mg	single dose, fasted	2010 ng·h/mL
C[C@@H](Oc1ccc(S(C)(=O)=O)cc1C(=O)N1C[C@@H]2C[C@]2(c2cc(C(F)(F)F)on2)C1)C(F)(F)F	human	oral	25 mg	fasted, tablet	9.17 µM·h
COc1ccc([C@@H]2CN(C(=O)[C@@H](O)CO)C[C@@]2(C)[C@@H](C)O)cc1OC1CN(c2ccc(C)cn2)C1	human	oral	5 mg	single dose, healthy volunteers	1850 ng·h/mL
O=C(/C=C/c1cccc(S(=O)(=O)Nc2ccccc2)c1)NO	human	intravenous	1900 mg/m²	patients	72800 ng·h/mL
CNC(=O)c1ccccc1Sc1ccc2c(/C=C/c3ccccn3)n[nH]c2c1	human	oral	5 mg	single dose, fasted	197 ng·h/mL
COc1ccc(-n2nc(C(N)=O)c3c2C(=O)N(c2ccc(N4CCCCC4=O)cc2)CC3)cc1	male human	oral	50 mg	single dose	4740 ng·h/mL
O=C(Nc1c(Cl)cncc1Cl)c1ccc(OC(F)F)c(OCC2CC2)c1	human	oral	0.5 mg	single dose, fasted	65.1 ng·h/mL
CCc1nc2c(C)cc(N3CCN(CC(=O)N4CC(O)C4)CC3)cn2c1N(C)c1nc(-c2ccc(F)cc2)c(C#N)s1	human	oral	1000 mg	fed, healthy volunteers	71400 ng·h/mL
CO[C@H]1/C=C\C=C(/C)C(=O)NC2=CC(=O)C(NCCN(C)C)=C(C[C@@H](C)C[C@H](OC)[C@H](O)[C@@H](C)/C=C(\C)[C@@H]1OC(N)=O)C2=O	human	intravenous	27 mg/m²	patients, infusion	4140 ng·h/mL
CO[C@H]1CC[C@H](N2C(=O)CNc3ncc(-c4ccc(C(C)(C)O)nc4)nc32)CC1	human	oral	60 mg	patients	2070 ng·h/mL
C[C@@]1(c2cc(NC(=O)c3ccc(C#N)cn3)ccc2F)C=CSC(N)=N1	human	oral	10 mg	single dose	1040 ng·h/mL
CC(C)[C@](O)(c1ccc2cc(OC(F)F)c(OC(F)F)cc2c1)c1c[nH]nn1	female human	oral	600 mg	single dose	54700 ng·h/mL
COC(=O)N[C@@H](C)CNc1nccc(-c2cn(C(C)C)nc2-c2cc(Cl)cc(NS(C)(=O)=O)c2F)n1	human	oral	50 mg	single dose	1880 ng·h/mL
CCCOc1ccc([C@H]2CNC(=O)N2c2ccc3[nH]cnc3c2)cc1	human	oral	200 mg	single dose, fed, healthy volunteers	2310 ng·h/mL
COc1ccc2[nH]c([S+]([O-])Cc3ncc(C)c(OC)c3C)nc2c1 (stereo not shown)	male human	oral	100 µg		2.46 ng·h/mL
CC(C)n1cc(C#N)c2cc(-n3cc(C(=O)O)cn3)ccc21	human	oral	200 mg	single dose, fasted, healthy volunteers	44300 ng·h/mL
CN(C)CCCNC(=O)/C(=C/CCCCC(=O)NO)COc1cccc2ccccc12	human	intravenous	187.5 mg/m²	single dose	30700 ng·h/mL
FC(F)(F)c1ccc(CNc2ccc(Cc3c[nH]c4ncc(Cl)cc34)cn2)cn1	male human	oral	400 mg	single dose, healthy volunteers	61300 ng·h/mL
CC(C)(O)c1ccccc1-c1ccc2[nH]c(/C=C/c3ccc(C(F)(F)F)cc3)nc2c1	male human	oral	15 mg	single dose, fasted	5190 ng·h/mL
CC(C)(Sc1ccncc1-c1ccc(C#N)c2ccccc12)C(=O)O	male human	oral	5 mg	single dose, fasted, healthy volunteers	121 ng·h/mL
Nc1ccc(-c2nc([C@H]3CCc4cc(-c5cc(Cl)ccc5-n5cnnn5)cc(=O)n43)c(F)[nH]2)c(F)n1	human	oral	80 mg	single dose, fed	15900 ng·h/mL
CS(=O)(=O)CCC#N	human	oral	1000 mg	single dose, fasted	930000 ng·h/mL
Cn1cc(-c2ccc(S(=O)(=O)[C@@H]3C[C@@H](C(=O)NC4(C#N)CC4)N(C(=O)C4(C(F)(F)F)CC4)C3)c(C(F)(F)F)c2)cn1	human	oral	100 mg	single dose, fasted, healthy volunteers	10600 ng·h/mL
CCCCC[C@H](O)CC[C@@H]1[C@H]2Cc3cccc(OCC(=O)O)c3C[C@H]2C[C@H]1O	human	inhaled	36 µg	single dose, healthy volunteers	0.7 ng·h/mL
